High-throughput results: PubChem BioAssay, Johns Hopkins Ion Channel Center
KCNK9 block = KCNK9 potassium channel inhibitors, primary screen, HEK293 cells, thallium flux; Potassium channel subfamily K member 9 (Homo sapiens), Q9NPC2; FluxOR thallium flux fluorescence; hits give low values; B-score at 10 µM; hit rate 1.2% among 310,000;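 active = ratio B-score over 3 SD below the library mean, with starting fluorescence within 5 SD of its mean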;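 also: negative B-score means less thallium flux so channel inhibition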
Kir21 block = inhibitors of mouse Kir2.1 inward-rectifier potassium channel; Inward rectifier potassium channel 2 (Mus musculus), P35561; HEK293-Kir2.1, FluxOR thallium flux fluorescence; hits give low values; B-score at 10 µM; hit rate 0.85% among 310,000;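 active = fluorescence ratio B-score at or below minus 3 SD of library scores, with starting-brightness B-score within 2 SD, cut at about -4.2 in these data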;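 also: channel flux triggered by added potassium and thallium sulfate stimulus; B-score of peak minus minimum fluorescence over baseline after thallium stimulus; more negative B-score means stronger Kir2.1 block with less thallium influx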
Target sequence (P35561 whole entry, looked up): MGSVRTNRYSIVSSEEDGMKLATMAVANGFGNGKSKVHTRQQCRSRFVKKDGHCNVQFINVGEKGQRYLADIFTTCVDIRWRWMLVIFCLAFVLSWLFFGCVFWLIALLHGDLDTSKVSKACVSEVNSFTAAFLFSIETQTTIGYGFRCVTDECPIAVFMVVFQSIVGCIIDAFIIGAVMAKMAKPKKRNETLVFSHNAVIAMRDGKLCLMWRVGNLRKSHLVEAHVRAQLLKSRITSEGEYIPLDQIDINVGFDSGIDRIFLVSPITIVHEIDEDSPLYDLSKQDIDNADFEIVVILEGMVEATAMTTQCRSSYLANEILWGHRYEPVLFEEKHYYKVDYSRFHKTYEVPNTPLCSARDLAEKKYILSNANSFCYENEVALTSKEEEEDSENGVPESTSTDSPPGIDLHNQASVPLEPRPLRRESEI
hERG rescue = hERG rescue from dofetilide block, primary screen, cell-based, CHO-hERG, FluxOR thallium flux, dofetilide IC70; Voltage-gated inwardly rectifying potassium channel KCNH2 (Homo sapiens), Q12809; dofetilide IC70 present; activation (rescue from dofetilide block), less the hit threshold, % at 10 µM; hit rate 0.51% among 310,000; AID 1511, 2009;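 active = activation above the mean of controls blocked by dofetilide plus 5 SD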;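 also: thallium influx through hERG after potassium depolarization seen as dye fluorescence rise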
KCNK3 inh = human KCNK3 channel inhibitors, primary screen, CHO cells, FluxOR thallium flux, B-score; FluxOR fluorescence; hits give low values; hit rate 0.84% among 340,000; B-score at 10 µM; Potassium channel subfamily K member 3 (Homo sapiens), O14649;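 active = B-score under library mean minus 4 SD, starting fluorescence ratio at most library mean plus 5 SD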;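 also: more negative B-score means stronger inhibition of thallium flux through KCNK3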
Target sequence (O14649 whole entry, looked up): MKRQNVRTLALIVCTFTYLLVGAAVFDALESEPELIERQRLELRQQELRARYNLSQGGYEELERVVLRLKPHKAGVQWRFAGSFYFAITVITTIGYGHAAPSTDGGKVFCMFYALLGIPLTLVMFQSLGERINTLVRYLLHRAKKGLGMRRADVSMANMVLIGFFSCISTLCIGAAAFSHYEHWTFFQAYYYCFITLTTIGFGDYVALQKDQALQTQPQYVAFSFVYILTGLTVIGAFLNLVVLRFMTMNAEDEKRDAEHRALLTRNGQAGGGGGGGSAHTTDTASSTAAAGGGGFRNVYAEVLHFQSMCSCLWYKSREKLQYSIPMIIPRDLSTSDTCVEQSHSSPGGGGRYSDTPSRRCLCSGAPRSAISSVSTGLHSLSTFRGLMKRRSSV
KCNQ1 block = inhibitors of human KCNQ1 channel, primary screen, cell-based, thallium flux, high-throughput. B-score at 10 µM. Potassium voltage-gated channel subfamily KQT member 1 (Homo sapiens), P51787. AID 2642, 2010. hit rate 1.3% among 310,000. CHO-K1 KCNQ1, FluxOR thallium flux fluorescence; hits give high values;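 active = compounds whose thallium flux B-score, printed positive for inhibition, exceeds three library SD while starting fluorescence stays within three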;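 also: channel opened by potassium depolarization with thallium stimulus after 20 min compound exposure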
KCNQ1 act = potentiators or activators of KCNQ1 channel, primary screen, cell-based, thallium flux, high-throughput. CHO-K1 KCNQ1, thallium flux FluxOR fluorescence; hits give high values. B-score at 10 µM. hit rate 0.35% among 310,000. AID 2648, 2010;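 active = fluorescence ratio B-score, a plate-corrected score, at least three library SD, with initial intensity B-score within 5 SD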
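Material: CHO-K1 cells stably expressing KCNQ1. Medium: assay buffer for compound exposure, DMSO matched across wells. Reagent: K+/Tl+ depolarizing stimulus. Compound dosing: single-concentration screen. Times: 37 °C overnight plating, 90-min dark dye load, 20-min compound pretreatment. Technique: FluxOR Tl+ flux fluorescence.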
KCNK9 inh conf = KCNK9 potassium channel inhibitors, confirmation, HEK293 cells, thallium flux, duplicate. hit rate 43% among 4,900. FluxOR thallium flux fluorescence. inhibition, % at 10 µM. shares compounds with KCNK9 block;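 active = thallium signal inhibited by more than 5 SD of the compound-free buffer control wells, on both duplicate plates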
Kir21 sel = mouse Kir2.1 channel inhibition, confirmation, selectivity assay for KCNK9 modulator project, cell-based, HEK293, thallium flux. AID 492993, 2010. hit rate 4% among 4,900. Kir2.1 cells, FluxOR thallium flux fluorescence. shares compounds with KCNK9 block. inhibition, % at 10 µM;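 active = thallium signal drop more than 5 SD beyond the mean of the no-compound control wells, seen in both duplicate plates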;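 also: signal is fluorescence rise after thallium addition divided by baseline fluorescence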
HEK293 Tl ctr = thallium flux in non-induced HEK293 cells, confirmation, counter-screen for KCNK9 inhibitor project, cell-based, second counter screen, non-induced KCNK9-HEK293. shares compounds with KCNK9 block. FluxOR thallium flux. inhibition, % at 10 µM. hit rate 40% among 4,900. AID 492997, 2010;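 active = thallium signal drop beyond 5 SD of the untreated control mean, on both duplicate plates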
KCNK3 inh conf = retest of human KCNK3 channel inhibitors, confirmation, CHO cells, FluxOR thallium flux, triplicate; shares compounds with KCNK3 inh; FluxOR fluorescence; 0% buffer, 100% carvedilol maximal block; ratio percent of control, % at 10 µM; hit rate 99% among 2,400; AID 651638, 2012;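 active = ratio percent of control, averaged over triplicates, above buffer control mean plus 5 SD, cut at about 64% in these data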;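 also: ratio is the fluorescence rise from min to max over baseline after thallium stimulus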
KCNK3 noninduced = thallium flux inhibition in non-induced cells, primary screen, counter-screen for KCNK3 inhibitor project, cell-based, non-induced KCNK3 line, FluxOR thallium, triplicate | shares compounds with KCNK3 inh | non-induced KCNK3 parental cells; hits give low values | thallium flux ratio (lower = more inhibition) at 10 µM | hit rate 40% among 2,400;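 active = thallium flux ratio, averaged over three wells, more than 5 SD below the buffer control mean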;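 also: host cells are CHO cells without KCNK3 induction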
Hits are given with their value; 0 = inactive; - = no result shown. In the library only some 3.7% were active in any assay of this set; here they are far more common.

SMILES | KCNK9 block | Kir21 block | hERG rescue | KCNK3 inh | KCNQ1 block | KCNQ1 act | KCNK9 inh conf | Kir21 sel | HEK293 Tl ctr | KCNK3 inh conf | KCNK3 noninduced
COn1c(=O)c(-c2ccc(C)cc2)[n+]([O-])c2ccccc21 | 0 | 0 | 0 | 0 | 0 | 0 | - | - | - | - | -
Cc1ccc(OCC(=O)Nc2cc(NC(=O)COc3ccc(C)c(C)c3)cc(C(=O)O)c2)cc1C | 0 | 0 | 0 | 0 | 0 | 0 | 0 | 0 | 0 | - | -
O=C(CSc1nc2ccccc2c(=O)n1CCCC(=O)N1CCCC1)NCc1ccco1 | 0 | 0 | 0 | 0 | 0 | 0 | - | - | - | - | -
CC(C)CCNC(=O)C(c1ccncc1)N(Cc1cccs1)C(=O)Cn1nnc(-c2ccc(F)cc2)n1 (stereo unspecified) | 0 | 0 | 0 | 0 | 0 | 0 | - | - | - | - | -
O=C/C(=C\Nc1ccccn1)c1nc2cc(Cl)ccc2o1 | -8.5 | 0 | 0 | 0 | 0 | 0 | 35% | 0 | 0 | 114 | 0
O=C(Nc1ccc(Br)cc1)/C(=C/c1cccc([N+](=O)[O-])c1)NC(=O)C1CCCCC1 | -9.7 | 0 | 0 | -9.4 | 0 | 0 | 50% | 0 | 34% | 107 | 0.15
O=C1ON=C(c2ccccc2)/C1=C/c1ccccc1 | 0 | 0 | 0 | 0 | 0 | 0 | - | - | - | - | -
O=C(Nc1ccc(Cl)cn1)c1ccccc1SCc1ccccc1 | -15 | 0 | 0 | -11 | 0 | 0 | 78% | 0 | 47% | 128 | 0.15
CC1CCC(C(C)C)C(OC(=O)COC(=O)c2cccn2C)C1 (stereo unspecified) | -13 | 0 | 0 | -8.8 | 0 | 0 | 59% | 0 | 27% | 108 | 0
COc1ccc(-c2[nH]ncc2[C@@H]2C[C@H]3CN(Cc4ccccc4C)C(=O)[C@]34CCCN24)cc1 | 0 | 0 | 0 | 0 | 0 | 0 | 0 | 0 | 0 | - | -
COc1ccccc1C(=O)Oc1ccc(C(C)(C)C)cc1 | 0 | 0 | 0 | -9.1 | 0 | 0 | 0 | 0 | 0 | 93 | 0.16
Cc1ccc2c(CN(C)Cc3ccc(Cl)cc3)cc(=O)oc2c1 | -11 | 0 | 0 | -16 | 0 | 0 | 38% | 0 | 44% | 94 | 0
CC(Oc1ccc(Cl)cc1Cl)c1nc(-c2ccc(NC(=O)c3ccco3)cc2)no1 (stereo unspecified) | -13 | 0 | 0 | -8.8 | 0 | 0 | 53% | 0 | 34% | 121 | 0.15
CCOC(=O)C1CCN(C(c2cccnc2)c2c(NC(=O)c3ccco3)sc(C)c2C)CC1 (stereo unspecified) | -19 | 0 | 0 | -11 | 0 | 0 | 66% | 0 | 40% | 136 | 0.11
c1ccc(-n2nnnc2SCCCSc2nc3ccccc3s2)cc1 | -15 | 0 | 0 | -9.9 | 0 | 0 | 62% | 0 | 46% | 103 | 0
COc1ccc(CCN(C)CC(O)COC(c2ccc(F)cc2)c2ccc(F)cc2)cc1OC (stereo unspecified) | 0 | 0 | 0 | 0 | 0 | 0 | - | - | - | - | -
CCOc1ccc(C(C)(C)C)cc1S(=O)(=O)n1nc(C)cc1C | -9.6 | 0 | 0 | -8.8 | 6 | 0 | 54% | 0 | 38% | 113 | 0
Cc1cccc(N2CCN(C3CCCCC3NS(=O)(=O)c3ccccc3)CC2C)c1 (stereo unspecified) | -15 | 0 | 0 | -9.2 | 0 | 0 | 44% | 0 | 45% | 115 | 0.15
Cc1nn(C(C)C(=O)NCCCN2CCCC2)c(=O)c2nn(-c3ccccc3)c(C)c12 (stereo unspecified) | 0 | 0 | 0 | 0 | 0 | 0 | - | - | - | - | -
CC(=O)Nc1ccc(NC(=O)C(C)OC(=O)c2ccc(S(=O)(=O)N3CCCCCC3)cc2)cc1 (stereo unspecified) | - | - | - | 0 | - | - | - | - | - | - | -
COCCCNC(=O)C(C#N)c1nc2ccccc2nc1N1CCCC1 (stereo unspecified) | 0 | 0 | 0 | 0 | 0 | 0 | - | - | - | - | -
Cc1ccc(S[C@@H](CCN2CC[C@H](C)CCC2=O)c2ccccc2)cc1 | -9.39 | 0 | 0 | 0 | 0 | 0 | 65.5% | 0 | 34.5% | - | -
N#Cc1c(Nc2ccc(Cl)cc2)s[nH]c1=O | 0 | 0 | 0 | 0 | 0 | 0 | 0 | 0 | 0 | - | -
COc1ccc(C(CC(=O)Nc2ccc(F)cc2)c2ccccc2)cc1 (stereo unspecified) | 0 | 0 | 0 | 0 | 0 | 0 | - | - | - | - | -
Cc1noc(C)c1COc1ccccc1C(=O)NCCc1ccc(Cl)cc1 | -20 | 0 | 0 | -9.4 | 0 | 0 | 63% | 0 | 35% | 81 | 0
SMILES | KCNK9 block | Kir21 block | hERG rescue | KCNK3 inh | KCNQ1 block | KCNQ1 act | KCNK9 inh conf | Kir21 sel | HEK293 Tl ctr | KCNK3 inh conf | KCNK3 noninduced
Cc1ccc(-c2nc(CSc3nc4ccccc4c(=O)n3C)cs2)cc1 | 0 | 0 | 0 | 0 | 0 | 0 | - | - | - | - | -
Nn1c(SCC(=O)Nc2ccccc2)nnc1-c1cccnc1 | 0 | 0 | 0 | 0 | 0 | 0 | - | - | - | - | -
CCOC(=O)C(C)Sc1nc(-c2ccco2)cc(C(F)(F)F)c1C#N (stereo unspecified) | -16 | 0 | 0 | -12 | 0 | 0 | 70% | 0 | 44% | 98 | 0.13
COc1cccc(C(=O)NCC(C)(C)SCc2ccc(F)cc2)c1 | 0 | 0 | 0 | 0 | 0 | 0 | 0 | 0 | 0 | - | -
CCc1ccc(-c2cc(C)no2)cc1S(=O)(=O)N1CCOc2ccccc21 | -12 | 0 | 0 | -15 | 0 | 0 | 38% | 0 | 42% | 125 | 0.14
Cc1cc(C)cc(-n2c(C)cc(/C=N/NC(=O)CSc3ncccn3)c2C)c1 | -14 | 0 | 0 | -11 | 0 | 0 | 60% | 0 | 32% | 94 | 0
COC(=O)c1ccsc1NC(=O)CN1CCN(c2ccc(F)cc2)CC1 | -11 | 0 | 0 | 0 | 0 | 0 | 0 | 0 | 28% | 105 | 0
COc1ccc(S(=O)(=O)N(CC(=O)N/N=C/c2cccs2)c2cc(C)cc(C)c2)cc1OC | 0 | 0 | 0 | 0 | 0 | 0 | - | - | - | - | -
